Results on six compounds are retold here after ChEMBL document CHEMBL3872203, “Synthesis, anticancer activity and photostability of novel 3-ethyl-2-mercapto-thieno[2,3-d]pyrimidin-4(3H)-ones” (Eur J Med Chem, 2016).

A word on the IC50: it is the midpoint of a concentration-inhibition curve. A word on the EC50: it is the concentration that produces a half-maximal response.

Data set [1] is described as follows: Cytotoxicity against human MDA-MB-231 cells after 24 hrs by MTS assay. Format: functional, cell-based. Conditions: MDA-MB-231, 24 h. In short, it runs like this: (§1)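 Cells were exposed for 24 h to compound diluted 1:10, 1:100, 1:1000 and 1:10,000 from a 4 mg/ml DMSO stock; untreated controls were grown in non-modified medium. MTS was added for 2 h at 37 °C under 5% CO2, and absorbance was read at 490 nm. Viability is expressed as % of untreated control, averaged over three independent assays. EC50 or IC50 values were calculated from the plotted data.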

Data set [2] is described as follows: Photostability of the compound in DMF at 4089 +/- 0.164 10^-5mol/L measured up to 240 mins in presence of UV-light by UV-vis spectrophotometric analysis. Conditions: 4 h.
Data set [3] in a line: Photostability of the compound in DMF at 5242 +/- 0.209 10^-5mol/L measured up to 240 mins in presence of UV-light by UV-vis spectrophotometric analysis. The note with it: 4 h.
The nature of data set [4]: Photostability of the compound in DMF at 2185 +/- 0.087 10^-5mol/L measured up to 240 mins in presence of UV-light by UV-vis spectrophotometric analysis. Conditions: 4 h.
Data set [5] can be described thus: Cytotoxicity against human LEP-3 cells after 24 hrs by MTS assay. Format: toxicity, cell-based. The procedure, abridged:
as §1

Data set [6] in a line: Photostability of the compound in DMF at 3916 +/- 0.158 10^-5mol/L measured up to 240 mins in presence of UV-light by UV-vis spectrophotometric analysis. The note with it: 4 h.
Data set [7] in a line: Cytotoxicity against human HepG2 cells after 24 hrs by MTS assay. Format: functional, cell-based. The note with it: HepG2, 24 h. The procedure, abridged:
as §1
A general note: Tetrazolium dyes change colour on reduction, which living cells bring about.

Data set [8] is described as follows: Photostability of the compound in DMF at 2275 +/- 0.091 10^-5mol/L measured up to 240 mins in presence of UV-light by UV-vis spectrophotometric analysis. Conditions: 4 h.
Data set [9] is described as follows: Cytotoxicity against human HeLa cells after 24 hrs by MTS assay. It counts as functional, cell-based. The procedure, abridged: as §1
Data set [10] can be described thus: Cytotoxicity against human HT-29 cells after 24 hrs by MTS assay. Format: functional, cell-based. The note with it: HT-29, 24 h. In short, it runs like this: as §1
Data set [11] in a line: Antiproliferative activity against human MDA-MB-231 cells after 24 hrs by MTS assay. It counts as functional, cell-based. Conditions: MDA-MB-231, 24 h. The procedure, abridged: as §1
Data set [12] is described as follows: Photostability of the compound in DMF assessed as drug degradation at 3128 +/- 0.125 10^-5mol/L measured after 240 mins in presence of UV-light by UV-vis spectrophotometric analysis. It counts as physicochemical. The note with it: DMF solution under UV light; read-out: Drug degradation.
Data set [13] can be described thus: Antiproliferative activity against human HeLa cells after 24 hrs by MTS assay. It counts as functional, cell-based. The procedure, abridged: as §1
Data set [14] in a line: Antiproliferative activity against human HT-29 cells after 24 hrs by MTS assay. It counts as functional, cell-based. Conditions: HT-29, 24 h. In short, it runs like this: as §1
The next data set relates to HT-29. As to the kind of experiment: Ratio of IC50 for human LEP-3 cells to IC50 for human HT-29 cells.
A short description of data set [15]: Antiproliferative activity against human LEP-3 cells after 24 hrs by MTS assay. It counts as cell-based. The note with it: LEP-3, 24 h. In short, it runs like this: as §1
Data set [16] in a line: Antiproliferative activity against human HepG2 cells after 24 hrs by MTS assay. It counts as functional, cell-based. Conditions: HepG2, 24 h. The procedure, abridged:
as §1

For the compound `CCNc1nnc(CSc2nc3sc(C(=O)OCC)c(C)c3c(=O)n2CC)s1`, the half-maximal inhibitory concentration (IC50) turned out to be 2.13 µM in data set [1], 9.51 µM in [7], 0.83 µM in data set [9] and 9.12 µM in data set [10]. In addition, the Stability result in data set [2], in data set [3], in [4], in data set [6] and in data set [8] was “Stable” in each case. For the same compound, in data set [5], inhibition was half-maximal at 0.089 µM (IC50 at 24 h).

Turning to `CCNC(=S)NNC(=O)CSc1nc2sc(C)c(C)c2c(=O)n1CC`, the EC50 was 8.86 µM in [11], 0.43 µM in data set [13] and 0.085 µM in data set [14]. In addition, in [5], half-maximal inhibition (IC50 at 24 h) required 0.01 µM. Also, the degraded at 4 h in data set [12] stood at 30%.

Consider `CCNc1nnc(CSc2nc3sc(C)c(C)c3c(=O)n2CC)s1`, for which the IC50 was determined as 9.4 µM in [1], 0.99 µM in [7], 7.42 µM in data set [9] and 3.58 µM in [10]. Also, the Stability entry in data set [2], in data set [3], in data set [4], in data set [6] and in [8] was “Stable” each time. This compound also came in with an IC50 at 24 h in data set [5] of 191 µM.

`CCNC(=S)NNC(=O)CSc1nc2sc(C(=O)OCC)c(C)c2c(=O)n1CC`: the concentration for half-maximal inhibition (IC50) turned out to be 0.000231 µM in data set [1], 8.71 µM in data set [7], 8.71 µM in [9] and 7.38 µM in [10]. Further, the Stability entry in data set [2], in [3], in [4], in data set [6] and in [8] was “Stable” throughout. In data set [5], this compound gave a 50% inhibitory concentration (IC50) at 24 h of 0.8 µM.

As for `CCNc1nnc(CSc2nc3sc4c(c3c(=O)n2CC)CCCC4)s1`, the Stability result in data set [2], in data set [3], in data set [4], in data set [6] and in [8] was “Stable” in each case. Further, the EC50 came out at 0.001 µM in data set [11] and 9.28 µM in data set [13]. In the data set on HT-29, the “Ratio IC50” value is given as 100. This compound yielded a 50% inhibitory concentration (IC50) at 24 h in [5] of 9.77 µM. Also, the half-maximal inhibitory concentration (IC50) in data set [7] stood at 9.8 µM; in data set [10] it was 0.001 µM.

On to `CCNC(=S)NNC(=O)CSc1nc2sc3c(c2c(=O)n1CC)CCCC3`, for which the EC50 in data set [15] was 8.25 µM; in data set [11] it was 9.33 µM; in data set [16] it was 2.72 µM; in [13], 7.97 µM; in data set [14], 1.13 µM. In addition, the Stability entry in data set [2], in data set [3], in data set [4], in [6] and in data set [8] was “Stable” each time.
